Test results from ChEMBL document CHEMBL1649383, “Mode of action of epoxyphomalins A and B and characterization of related metabolites from the marine-derived fungus Paraconiothyrium sp” (J Nat Prod, 2010).
≈ marks a conversion by molar mass, not a printed value.

Key:
[1] = Cytotoxicity against human RXF 486L cells at 0.1 ug/ml relative to control; format: functional
[2] = Cytotoxicity against human MEXF 514L cells at 10 ug/ml relative to control; format: functional
[3] = Cytotoxicity against human MEXF 394NL cells at 1 ug/ml relative to control; format: functional
[4] = system: HT-29; test: Cytotoxicity against human HT-29 cells at 0.1 ug/ml relative to control; format: functional
[5] = system: PANC-1; test: Cytotoxicity against human PANC1 cells at 0.001 ug/ml relative to control; format: functional
[6] = system: HT-29; test: Cytotoxicity against human HT-29 cells at 10 ug/ml relative to control; format: functional
[7] = Cytotoxicity against human LXFA 289L cells at 0.001 ug/ml relative to control; format: functional
[8] = Cytotoxicity against human PAXF 1657L cells at 0.1 ug/ml relative to control; format: functional
[9] = Cytotoxicity against human LXFL 529L cells at 0.1 ug/ml relative to control; format: functional
[10] = system: NCI-H460; test: Cytotoxicity against human H460 cells at 1 ug/ml relative to control; format: functional
[11] = system: NCI-H460; test: Cytotoxicity against human H460 cells at 0.001 ug/ml relative to control; format: functional
[12] = Cytotoxicity against human MEXF 276L cells at 10 ug/ml relative to control; format: functional, MEXF276L
[13] = Cytotoxicity against human GXF251L cells at 10 ug/ml relative to control; format: functional
[14] = Cytotoxicity against human MEXF 514L cells at 0.01 ug/ml relative to control; format: functional
[15] = Cytotoxicity against human RXF 1781L cells at 0.001 ug/ml relative to control; format: functional
[16] = system: SF-268; test: Cytotoxicity against human SF268 cells at 10 ug/ml relative to control; format: functional
[17] = Cytotoxicity against human CNXF 498NL cells at 0.1 ug/ml relative to control; format: functional
[18] = Cytotoxicity against human RXF 1781L cells at 0.1 ug/ml relative to control; format: functional
[19] = Cytotoxicity against human RXF 944L cells at 1 ug/ml relative to control; format: functional
[20] = system: T-24; test: Cytotoxicity against human T24 cells at 0.01 ug/ml relative to control; format: functional
[21] = system: T-24; test: Cytotoxicity against human T24 cells at 0.001 ug/ml relative to control; format: functional
[22] = Cytotoxicity against human MEXF 394NL cells; format: functional, cell-based
How it was run: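 Monolayer cell survival and proliferation assay run across a panel of 36 human tumor cell lines, with IC50 determined from the resulting growth data.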

[23] = Cytotoxicity against human MEXF 276L cells at 0.001 ug/ml relative to control; format: functional, MEXF276L
[24] = Cytotoxicity against human LXFA 289L cells at 0.1 ug/ml relative to control; format: functional
[25] = system: HCT-116; test: Cytotoxicity against human HCT116 cells at 0.01 ug/ml relative to control; format: functional
[26] = Cytotoxicity against human LXFA 289L cells at 10 ug/ml relative to control; format: functional
[27] = Cytotoxicity against human CNXF 498NL cells at 0.01 ug/ml relative to control; format: functional
[28] = Cytotoxicity against human HNXF 536L cells at 0.1 ug/ml relative to control; format: functional
[29] = system: HCT-116; test: Cytotoxicity against human HCT116 cells at 1 ug/ml relative to control; format: functional
[30] = Cytotoxicity against human LXFA 629L cells at 0.01 ug/ml relative to control; format: functional
[31] = Cytotoxicity against human GXF251L cells at 0.001 ug/ml relative to control; format: functional
[32] = Cytotoxicity against human HNXF 536L cells; format: functional, cell-based
How it was run: (§1)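 Monolayer cell survival and proliferation assay, run within a panel of 36 human tumor cell lines; IC50 determined per cell line.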

[33] = Cytotoxicity against human OVXF 1619L cells at 0.01 ug/ml relative to control; format: functional
[34] = Cytotoxicity against human PXF 1752L cells at 0.001 ug/ml relative to control; format: functional
[35] = Cytotoxicity against human LXFA 289L cells at 0.01 ug/ml relative to control; format: functional
[36] = Cytotoxicity against human MAXF 401NL cells at 0.001 ug/ml relative to control; format: functional
[37] = system: CWR22R; test: Cytotoxicity against human 22Rv1 cells at 10 ug/ml relative to control; format: functional
[38] = system: LNCaP; test: Cytotoxicity against human LNCAP cells at 10 ug/ml relative to control; format: functional
[39] = system: PANC-1; test: Cytotoxicity against human PANC1 cells at 0.01 ug/ml relative to control; format: functional
[40] = system: CWR22R; test: Cytotoxicity against human 22Rv1 cells at 0.01 ug/ml relative to control; format: functional
[41] = Cytotoxicity against human RXF 393NL cells at 10 ug/ml relative to control; format: functional
[42] = system: PANC-1; test: Cytotoxicity against human PANC1 cells at 10 ug/ml relative to control; format: functional
[43] = Cytotoxicity against human LXFL 529L cells at 1 ug/ml relative to control; format: functional
[44] = system: OVCAR-3; test: Cytotoxicity against human OVCAR3 cells at 0.01 ug/ml relative to control; format: functional
[45] = Cytotoxicity against human UXF 1138L cells at 1 ug/ml relative to control; format: functional
[46] = Cytotoxicity against human PXF 1752L cells at 0.1 ug/ml relative to control; format: functional
[47] = system: NCI-H460; test: Cytotoxicity against human H460 cells at 0.01 ug/ml relative to control; format: functional
[48] = system: CWR22R; test: Cytotoxicity against human 22Rv1 cells; format: functional, cell-based; how it was run: as §1
[49] = system: LNCaP; test: Cytotoxicity against human LNCAP cells; format: functional, cell-based
How it was run: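 Monolayer cell survival and proliferation assay run across a panel of 36 human tumour cell lines; IC50 values determined.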

[50] = Cytotoxicity against human GXF251L cells; format: functional, cell-based; details: GXF 251L; how it was run: as §1
[51] = Cytotoxicity against human BXF 1218L cells at 0.01 ug/ml relative to control; format: functional
[52] = Cytotoxicity against human MEXF 394NL cells at 0.1 ug/ml relative to control; format: functional
[53] = Cytotoxicity against human UXF 1138L cells at 10 ug/ml relative to control; format: functional
[54] = system: NCI-H460; test: Cytotoxicity against human H460 cells; format: functional, cell-based; how it was run: as §1
[55] = Cytotoxicity against human RXF 944L cells at 10 ug/ml relative to control; format: functional
[56] = Cytotoxicity against human MEXF 462NL cells at 0.1 ug/ml relative to control; format: functional

C=C1[C@@H](O)[C@H]2O[C@@]2(C[C@H]2C(C)=CC[C@H]3C(C)(C)CCC[C@]23C)[C@@H](O)[C@H]1O [EPOXYPHOLAMIN D]
Activity [1]: 97% | Activity [2]: 11% | Activity [3]: 78% | Activity [4]: 108% | Activity [5]: 90% | Activity [6]: 1% | Activity [7]: 98% | Activity [8]: 92% | Activity [9]: 100% | Activity [10]: 86% | Activity [11]: 107% | Activity [12]: 20% | Activity [13]: 16% | Activity [14]: 123% | Activity [15]: 98% | Activity [16]: 1% | Activity [17]: 71% | Activity [18]: 98% | Activity [19]: 102% | Activity [20]: 97% | Activity [21]: 100% | IC50 [22]: 6.76 µM | IC70 [22]: 4.64 µg/mL (≈ 12.8 µM) | IC90 [22]: 8.8 µg/mL (≈ 24.3 µM) | Activity [23]: 98% | Activity [24]: 106% | Activity [25]: 97% | Activity [26]: 39% | Activity [27]: 91% | Activity [28]: 98% | Activity [29]: 87% | Activity [30]: 87% | Activity [31]: 105% | IC50 [32]: 7.92 µM | IC70 [32]: 5 µg/mL (≈ 13.8 µM) | IC90 [32]: 8.7 µg/mL (≈ 24 µM) | Activity [33]: 106% | Activity [34]: 95% | Activity [35]: 101% | Activity [36]: 106% | Activity [37]: 11% | Activity [38]: 27% | Activity [39]: 92% | Activity [40]: 81% | Activity [41]: 10% | Activity [42]: 7% | Activity [43]: 85% | Activity [44]: 98% | Activity [45]: 72% | Activity [46]: 95% | Activity [47]: 98% | IC50 [48]: 2.48 µM | IC70 [48]: 3.06 µg/mL (≈ 8.45 µM) | IC90 [48]: 10.6 µg/mL (≈ 29.4 µM) | IC50 [49]: 17 µM | IC70 [49]: 9.38 µg/mL (≈ 25.9 µM) | IC90 [49]: 14.3 µg/mL (≈ 39.5 µM) | IC50 [50]: 2.07 µM | IC70 [50]: 2.75 µg/mL (≈ 7.6 µM) | IC90 [50]: 17.4 µg/mL (≈ 47.9 µM) | Activity [51]: 94% | Activity [52]: 99% | Activity [53]: 9% | IC50 [54]: 7.48 µM | IC70 [54]: 4.73 µg/mL (≈ 13 µM) | IC90 [54]: 8.23 µg/mL (≈ 22.7 µM) | Activity [55]: 14% | Activity [56]: 167%
